HTRA1 inh = inhibitors of human serine peptidase HTRA1; recombinant HTRA1, FP-rhodamine activity-based probe, fluorescence polarization; inhibition, % at 5.96 µM; actives 0.5% (n = 340,000); AID 504803; Q92743; in the data active = inhibition above about 36%
SIAE primary = human SIAE inhibition, primary screen | Q9HAT2 | SIAE FP-Rh probe binding, fluorescence polarization | inhibition, % at 9.66 µM | actives 0.69% (n = 370,000);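 active = inhibition above a cutoff: mean of compounds within the control limits plus 3 SD of those, cut at about 17% in these data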
Target sequence (Q9HAT2 whole entry, looked up): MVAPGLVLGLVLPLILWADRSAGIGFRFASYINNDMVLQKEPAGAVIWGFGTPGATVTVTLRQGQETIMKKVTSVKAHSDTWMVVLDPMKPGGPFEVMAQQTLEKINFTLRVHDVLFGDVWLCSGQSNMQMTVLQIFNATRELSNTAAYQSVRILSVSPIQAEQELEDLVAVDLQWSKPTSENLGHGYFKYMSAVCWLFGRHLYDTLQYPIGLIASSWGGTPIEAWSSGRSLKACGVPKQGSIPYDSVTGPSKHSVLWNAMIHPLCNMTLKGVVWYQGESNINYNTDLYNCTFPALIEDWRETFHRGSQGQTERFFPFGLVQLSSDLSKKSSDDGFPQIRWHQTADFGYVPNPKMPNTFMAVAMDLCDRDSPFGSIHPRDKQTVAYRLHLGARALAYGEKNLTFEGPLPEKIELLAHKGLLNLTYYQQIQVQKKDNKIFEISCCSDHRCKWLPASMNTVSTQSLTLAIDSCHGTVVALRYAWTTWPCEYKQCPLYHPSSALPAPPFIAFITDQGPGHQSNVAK
TCR-CD3 inh = human TCR-CD3 binding inhibition; TAMRA-labeled TCR probe fluorescence, biochemical; inhibition, % at 9.4 µM; actives 0.37% (n = 360,000); in the data active = inhibition above about 19%;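 also: recombinant mutant TCR 2C K166C tagged with TAMRA read by polarization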
mABHD4 FP = ABHD4 (mouse) inhibition, primary FP screen | purified mABHD4, FP-Rh probe fluorescence polarization | inhibition, % at 8.92 µM | actives 0.54% (n = 370,000) | Q8VD66;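 active = inhibition exceeding the mean over every tested compound plus 3 SD, cut at about 30% in these data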
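Test system: mouse ABHD4 enzyme, wild type. Reagent: FP-Rh fluorescent activity-based probe, added after compound pre-incubation. Timing: pre-incubation 45 min, probe exposure 60 min, at 25 °C. Technique: FP readout, ex 525 nm / em 598 nm. Benchmarks: high control S159A mutant with DMSO, low control median of compound wells.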
ARNT-TACC3 inh = ARNT/TACC3 interaction disruption. inhibition, % at 9.99 µM. AID 623870. Q9Y6A5. AlphaScreen His-ARNT PAS-B/GST-TACC3 binding, luminescence; TACC3 fragment carries E629A point mutation. actives 0.66% (n = 390,000);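 active = mean inhibition of replicates at least 50% and at least half of replicates each reaching 50%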
ARNT Alpha ctr-1 = counter-screen for ARNT/TACC3 inhibitors: AlphaScreen artifacts; shares compounds with ARNT-TACC3 inh; His-ARNT PASB-GST AlphaScreen artifact counter-screen, luminescence; AC50, µM (top dose mostly 68 µM); actives 50% (n = 1,200); AID 651705;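 active = every separate test run was called active for a drop in luminescence, with AC50 within twice the top valid dose, actives reach about 71 µM in these data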
ARNT Alpha ctr-2 = counter-screen for ARNT-TACC3 inhibitors: AlphaScreen artifacts | shares compounds with ARNT-TACC3 inh | Dual-tagged His-ARNT PASB-GST AlphaScreen artifact counter-screen | AC50, µM | actives 70% (n = 45) | AID 720564;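 active = luminescence drop, with half-maximal potency fitted within twice the sample's top valid dose, cut at about 70 µM in these data; inactive = the rest, including signal moving the wrong way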
Numbers stand for hits. Only some compounds are listed: those with a hit (about 1.8% of all), similar ones and a draw of the others.

What do the screens show for `S=c1[nH]nc(-c2cc3c(s2)-c2ccccc2CC3)o1`?
HTRA1 inh: inactive; SIAE primary: inactive; TCR-CD3 inh: inactive; mABHD4 FP: inactive; ARNT-TACC3 inh: 69.7; ARNT Alpha ctr-1: inactive

Results for CN1CCN(C(c2ccc(F)cc2)c2ccc3cccnc3c2O)CC1 (stereo unspecified) ?
HTRA1 inh: inactive; ARNT-TACC3 inh: inactive

What do the screens show for `O=C(CSc1n[nH]c(-c2ccccn2)n1)Nc1ccc(Cl)cc1`?
HTRA1 inh: inactive; SIAE primary: inactive; TCR-CD3 inh: inactive; mABHD4 FP: inactive; ARNT-TACC3 inh: 68; ARNT Alpha ctr-1: 32µM; ARNT Alpha ctr-2: 11

How did CC1(C)S[C@@H]2[C@H](NC(=O)Cc3ccccc3)C(=O)N2[C@H]1C(=O)O do in these assays?
HTRA1 inh: inactive; SIAE primary: inactive; TCR-CD3 inh: inactive; mABHD4 FP: inactive; ARNT-TACC3 inh: inactive

How did O=C(N/N=C/c1sc2ccccc2c1O)c1cccc2ccccc12 do in these assays?
HTRA1 inh: inactive; SIAE primary: inactive; TCR-CD3 inh: inactive; mABHD4 FP: inactive; ARNT-TACC3 inh: 55; ARNT Alpha ctr-1: 69µM

Results for CO[C@@H]1CN(C)C(=O)c2cc(NS(=O)(=O)CC(F)(F)F)ccc2OC[C@@H](C)N(C(=O)c2ccc3c(c2)OCO3)C[C@@H]1C ?
ARNT-TACC3 inh: 51; ARNT Alpha ctr-1: 22µM

Results for O=C(CSc1ccc(-c2ccccn2)nn1)N1CCCC1 ?
HTRA1 inh: inactive; SIAE primary: inactive; TCR-CD3 inh: inactive; mABHD4 FP: inactive; ARNT-TACC3 inh: 85; ARNT Alpha ctr-1: 48µM; ARNT Alpha ctr-2: 23

Results for c1ccc(-c2nnc(-c3ccccn3)nc2Nc2cnc3ccccc3n2)cc1 ?
ARNT Alpha ctr-1: 0.76µM

How did CSc1ccccc1-c1nnc(NC(=O)Cc2ccccc2)o1 do in these assays?
HTRA1 inh: inactive; SIAE primary: inactive; TCR-CD3 inh: inactive; mABHD4 FP: inactive; ARNT-TACC3 inh: inactive

Results for O=C(C[C@@H]1CC[C@@H](NC(=O)c2ccccc2)[C@H](CO)O1)Nc1ccc(-c2ccccc2)cc1 ?
ARNT-TACC3 inh: 53.5; ARNT Alpha ctr-1: inactive

What do the screens show for `O=C(CSc1n[nH]c(-c2ccccn2)n1)Nc1ccc(F)cc1`?
HTRA1 inh: inactive; SIAE primary: inactive; TCR-CD3 inh: inactive; mABHD4 FP: inactive; ARNT-TACC3 inh: 70; ARNT Alpha ctr-1: 11µM

Results for O=C(CSc1nnc(-c2ccccn2)o1)Nc1ccccc1C(F)(F)F ?
HTRA1 inh: inactive; SIAE primary: inactive; TCR-CD3 inh: inactive; mABHD4 FP: inactive; ARNT-TACC3 inh: 54.8; ARNT Alpha ctr-1: inactive

What do the screens show for `C#CCOCCOCCOCCNc1nc(N2CCN(C(=O)[C@H](CCC(=O)O)n3cc([C@@H](N)CCCCN)nn3)CC2)nc(N2CCN(C(=O)[C@H](CCCCN)n3cc([C@@H](N)CC(N)=O)nn3)CC2)n1`?
HTRA1 inh: inactive; SIAE primary: inactive; TCR-CD3 inh: inactive; mABHD4 FP: inactive; ARNT-TACC3 inh: 51; ARNT Alpha ctr-1: inactive

What do the screens show for `C[C@H](CO)N1C[C@H](C)[C@H](CN(C)S(=O)(=O)c2ccc(Cl)cc2)Oc2ccc(NS(=O)(=O)c3ccccc3)cc2CC1=O`?
ARNT-TACC3 inh: inactive

What do the screens show for `O=C(CSc1ccc(-c2ccccn2)nn1)c1ccccc1`?
HTRA1 inh: inactive; SIAE primary: inactive; TCR-CD3 inh: inactive; mABHD4 FP: inactive; ARNT-TACC3 inh: 75; ARNT Alpha ctr-1: 15µM

How did CC(=O)N(C)C[C@@H]1Oc2cc(C#CCN(C)C)ccc2S(=O)(=O)N([C@@H](C)CO)C[C@H]1C do in these assays?
ARNT-TACC3 inh: inactive

What do the screens show for `C[C@@H]1CN([C@H](C)CO)C(=O)Cc2cc(NC(=O)CCN3CCOCC3)ccc2O[C@@H]1CN(C)C(=O)Nc1ccc2c(c1)OCO2`?
ARNT-TACC3 inh: inactive

How did O=C(CNCc1ccccn1)N1CCc2ccccc2C1 do in these assays?
HTRA1 inh: inactive; SIAE primary: inactive; TCR-CD3 inh: inactive; mABHD4 FP: inactive; ARNT-TACC3 inh: 76.6; ARNT Alpha ctr-1: 17.1µM

How did C[C@@H]1CN([C@@H](C)CO)C(=O)c2ccccc2-c2ccccc2CO[C@H]1CN(C)S(=O)(=O)c1ccc(C#N)cc1 do in these assays?
ARNT-TACC3 inh: inactive

What do the screens show for `CO[C@H]1CN(C)C(=O)c2cc(NC(=O)C3CC3)ccc2OC[C@@H](C)N(C(=O)CN2CCOCC2)C[C@H]1C`?
ARNT-TACC3 inh: inactive

What do the screens show for `NS(=O)(=O)c1ccc(CCNC(=O)c2ccc3c(c2)OCO3)cc1`?
HTRA1 inh: inactive; SIAE primary: inactive; TCR-CD3 inh: inactive; mABHD4 FP: inactive; ARNT-TACC3 inh: 41.4; ARNT Alpha ctr-1: inactive

How did CCOC(=O)c1c2c(n(C)c1C)C(=O)C(=O)c1ccc(Br)cc1-2 do in these assays?
HTRA1 inh: inactive; SIAE primary: inactive; TCR-CD3 inh: inactive; mABHD4 FP: inactive; ARNT-TACC3 inh: inactive

Results for FC(F)(F)c1cnc(C(c2ccccn2)c2ncn[nH]2)c(Cl)c1 (stereo unspecified) ?
HTRA1 inh: inactive; SIAE primary: inactive; TCR-CD3 inh: inactive; mABHD4 FP: inactive; ARNT-TACC3 inh: 62.0; ARNT Alpha ctr-1: 58.1µM

Results for O=C(NC(O)C(=O)c1ccccc1)c1ccccn1 (stereo unspecified) ?
HTRA1 inh: inactive; SIAE primary: inactive; TCR-CD3 inh: inactive; mABHD4 FP: inactive; ARNT-TACC3 inh: inactive

Results for Cc1cccc(Nc2nc(-c3ccccn3)nnc2-c2ccccc2)n1 ?
ARNT Alpha ctr-1: 0.53µM

What do the screens show for `O=C(Nc1ccccc1)N1CCCCN2[C@@H](CO)[C@H](c3ccc(C4=CCCCC4)cc3)[C@@H]2C1`?
ARNT-TACC3 inh: inactive

Results for Cc1cccc(NC(=O)CSc2ccc(-c3ccccn3)nn2)c1C ?
HTRA1 inh: inactive; SIAE primary: inactive; TCR-CD3 inh: inactive; mABHD4 FP: inactive; ARNT-TACC3 inh: 55; ARNT Alpha ctr-1: 30µM; ARNT Alpha ctr-2: 23

How did CCCNC(=O)[C@H]1[C@H](CO)[C@H]2Cn3c(ccc(-c4ccc(F)cc4)c3=O)[C@@H]1N2CC do in these assays?
ARNT-TACC3 inh: inactive

Results for Cc1ccsc1C(=O)N1CC=C(c2ccccc2)CC1 ?
HTRA1 inh: inactive; SIAE primary: inactive; TCR-CD3 inh: inactive; mABHD4 FP: inactive; ARNT-TACC3 inh: inactive

Results for C[C@@H]1CN([C@@H](C)CO)C(=O)c2cccc(NC(=O)Nc3ccc(C(F)(F)F)cc3)c2O[C@H]1CN(C)C(=O)Nc1ccc(C(F)(F)F)cc1 ?
ARNT-TACC3 inh: inactive

Results for Cc1noc(C)c1NC(=O)Nc1ccc2c(c1)C(=O)N([C@@H](C)CO)C[C@H](C)[C@@H](CN(C)Cc1ccncc1)OCCCC[C@H](C)O2 ?
ARNT-TACC3 inh: inactive
